Source: PubChem
OXTR agonist = human OXTR agonists, primary screen, fluorescence, CHO-OTR cells, Fluo-8 calcium; Oxytocin receptor (Homo sapiens), P30559; Fluo-8 calcium fluorescence; normalized: DMSO 0%, oxytocin 100%; activation, % at 3 µM; 320,000 tested, 0.32% active; AID 2435, 2010;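 active means activation above the mean of all tested compounds plus 3 SD, cutoff set per screening run, cut at about 20% in these data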;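 further: peak over basal fluorescence ratio from a 100 s FLIPR kinetic read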
V1aR counter = agonists of human V1a receptor, primary screen, counter-screen for OXTR agonist project, fluorescence, CHO-V1R cells; Vasopressin V1a receptor (Homo sapiens), P37288; Fluo-8 calcium fluorescence, agonist mode; 0% DMSO, 100% 3 nM vasopressin; activation, % at 3 µM; 320,000 tested, 0.25% active; AID 2797, 2010;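 active means activation above the mean activation of all tested compounds plus 3 SD, per screening run, cut at about 20% in these data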;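 further: signal is peak over basal fluorescence ratio across a 100 second FLIPR read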
Target sequence (P37288 whole entry, looked up): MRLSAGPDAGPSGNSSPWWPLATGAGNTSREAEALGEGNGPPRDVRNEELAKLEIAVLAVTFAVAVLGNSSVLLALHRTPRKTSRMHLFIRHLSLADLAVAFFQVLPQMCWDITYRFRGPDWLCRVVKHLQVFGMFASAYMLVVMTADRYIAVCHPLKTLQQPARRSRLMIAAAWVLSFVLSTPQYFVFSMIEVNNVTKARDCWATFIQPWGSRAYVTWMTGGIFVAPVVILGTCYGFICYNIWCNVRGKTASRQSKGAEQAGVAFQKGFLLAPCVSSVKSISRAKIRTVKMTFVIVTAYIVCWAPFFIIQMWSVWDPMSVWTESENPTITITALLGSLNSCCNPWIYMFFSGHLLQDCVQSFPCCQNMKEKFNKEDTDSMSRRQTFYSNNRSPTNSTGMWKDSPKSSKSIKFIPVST
TRPML3 agonist = human TRPML3 channel agonists, primary screen, cell-based, HEK293 TRPML3-YFP, Fluo-8 calcium fluorescence, 3 µM; Mucolipin-3 (Homo sapiens), Q8TDD5; 100% = the carbachol control signal; activation, % at 3 µM; 220,000 tested, 0.29% active; AID 1448, 2008;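 active means activation above its plate's cutoff, the mean activation of the plate's test wells plus 3 SD, cut at about 12% in these data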;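 further: 0% = DMSO only wells and 100% = carbachol wells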
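Test system – HEK293 line with stable expression of human TRPML3-YFP channel · Control set – carbachol 87 µM final as high control (100%), DMSO as low control (0%) · Signal – Fluo-8 calcium dye fluorescence, ex 470-495, em 515-575 nm · Incubation – 1-h 37 °C dye load, 5-s basal, 120-s post-compound reads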
zfTRPN1 agonist = zebrafish TRPN1 channel agonists, primary screen, cell-based, HEK293, calcium fluorescence | transient receptor potential cation channel N1 (TRPN1/NompC), Danio rerio | HEK293 zebrafish TRPN1-YFP, Fluo-8 calcium fluorescence; 100% = response to 87 µM carbachol | activation, % at 3 µM | 220,000 tested, 0.18% active;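 active means activation above its plate's cutoff, the mean activation of test wells on that plate plus 3 SD, cut at about 19% in these data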;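 further: 0% = DMSO alone and 100% = 87 µM carbachol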
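Material – zebrafish TRPN1-YFP in HEK293 cells · Doses – 3 µM single point · Schedule – dye 1 h 37 °C plus 30 min RT · Signal – Fluo-8 calcium fluorescence, excitation 470-495 nm, emission 515-575 nm · Read-out – % activation versus carbachol response · Control set – carbachol high, DMSO low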
OXTR potentiate = human OXTR potentiators, primary screen, fluorescence, CHO-OTR cells, Fluo-8 calcium; AID 2445, 2010; 320,000 tested, 0.061% active; Fluo-8 calcium fluorescence, potentiator mode; 0% = oxytocin EC15, 100% = EC100; activation, % at 3 µM;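 active means activation above that plate's cutoff, the mean activation of tested compounds plus 3 SD, cut at about 6.6% in these data, passing the limit was not always enough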;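 further: 100% uses oxytocin at 75 nM as the full agonist control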
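Assay system: CHO cell line stably expressing human OTR | Also added: Oxytocin at about EC15, sub-maximal agonist stimulus | Times: Compound 6 min at room temperature before oxytocin, 100 s read | Measured by: Fluo-8 intracellular calcium fluorescence, ex 470-495, em 515-575 nm | Controls: EC15 oxytocin alone as 0%, 75 nM oxytocin as 100%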
Starred values were filed as active, the others as inactive; / = no result given. Only some compounds are listed: those with a hit (about 0.55% of all), similar ones and a draw of the others.

SMILES	OXTR agonist	V1aR counter	TRPML3 agonist	zfTRPN1 agonist	OXTR potentiate
COc1cc(NC(=O)Cc2nn(C)c(=O)c3ccccc23)cc(OC)c1OC	0	2	0	1	-7
CCOC(=O)c1ccc2c(c1)N(CC)/C(=C\C=C1/SC(=S)N(CC)C1=O)N2CC	/	/	0	0	/
COC(=O)C1=C(C)N(Cc2ccccc2)C(=NCc2ccccc2)N[C@H]1c1ccccc1	18	7	/	/	-10
CC(C)c1ccc(N2C(=O)/C(=C/N(C)C)SC2=S)cc1	38*	25*	2	7	-19
CCOC(=O)c1sc(NC(=O)c2ccc(Cl)s2)cc1C	2	1	1	1	-1
COc1ccc(C(=O)CN(CCC(=O)O)S(=O)(=O)c2ccc([N+](=O)[O-])cc2)cc1	0	1	/	/	-1
Cc1ccc(-n2c(N)c(C#N)c(-c3ccc(Cl)cc3)c(C#N)c2=O)cc1	29*	24*	0	2	-25
CCOC(=O)Cc1csc(NC(=O)COc2ccc(N(C)S(=O)(=O)c3ccc(C)cc3)cc2)n1	5	5	5	3	-25
Oc1c(C=Nc2cccc3cccnc23)sc2ccccc12	48*	65*	9	12	-25
O=C(NNC(=S)NC(=O)C12CC3CC(CC(C3)C1)C2)c1ccncc1	61*	71*	54*	85*	-14
Cc1ccc(NC(=O)C2CCC(CNC(=O)[C@@H]3Cc4ccccc4CN3)CC2)cc1 (some centres not stated)	-1	3	/	/	-5
CCN(CC)c1ccc2c(c1)OC(N)=C(C#N)C2c1cccnc1 (configuration not stated)	52*	33*	8	12	-12
Cc1ccc(-c2nc3c(Cl)cc(Cl)cc3c(=O)n2O)cc1	23*	66*	/	/	-21
CC(C)n1cc(CN2CCC(C(=O)Nc3ccc(Oc4ccccc4F)cc3)CC2)cn1	9	11	/	/	-11
O=C1c2ccccc2-c2onc3ccc(NCc4ccco4)c1c23	58*	35*	2	2	-31
Cc1ccc(N2C(=O)CS/C2=C(\C(Cl)=C(Cl)Cl)[N+](=O)[O-])cc1	0	0	2	1	-6
O=C(COc1ccccc1)N=C1SC2CS(=O)(=O)CC2N1c1ccc(F)cc1F (configuration not stated)	2	1	/	/	-14
C#CCOCCOCCOCCNc1nc(N2CCN(C(=O)CCCCCCCCCCNC(=O)[C@H]([C@@H](C)CC)n3cc(CCCCCN)nn3)CC2)nc(N2CCN(C(=O)CCCCCCCCCCNC(=O)[C@@H]([C@H](C)O)n3cc(C)nn3)CC2)n1	37*	58*	/	/	-13
COc1cc(/C=C2/SC(=S)N(Cc3ccccc3)C2=O)cc(Cl)c1O	70*	65*	/	/	-23
O=C(/C=C/c1ccc(N2CCC(c3ccccc3)=N2)cc1)c1ccccc1	75*	108*	4	14	-15
CC(C)Cc1ccc(C(C)C(=O)Nc2ccc(O)cc2)cc1 (configuration not stated)	50*	44*	22*	45*	-20
CCOC(=O)C1=NN(C(=O)c2cccc(Br)c2)C(O)(C(C)(C)C)C1 (configuration not stated)	20*	12	2	18	-15
COc1ccc(C2SCCN2C(=S)Nc2ccc(F)cc2)cc1 (configuration not stated)	3	2	1	3	-8
Cc1ccc(C)c(N/C(N)=N/c2nc(C)cc(C)n2)c1	21*	26*	21*	36*	-18
COc1ccc(C(=O)NC(=S)NNC(=O)c2ccc(C)cc2)cc1	82*	108*	/	/	-23
O=C(O)c1nccnc1C(=O)Nc1ccc(Cl)cn1	1	0	/	/	1
Cc1cc(N2CCCC2)ccc1/C=C1\NC(=S)N(C)C1=O	54*	49*	9	14	-20
CC1CCCCC1NC(=O)c1nn(C)c2c1CS(=O)(=O)c1ccccc1-2 (configuration not stated)	4	9	/	/	-3
Cc1ccc(O)c(C(=O)c2cc(C#N)c(=O)n(-c3nccs3)c2)c1	66*	54*	19*	45*	-15
CC(=O)C1=C(O)C(=O)N(c2ccc(Br)cc2)C1c1ccccc1[N+](=O)[O-] (configuration not stated)	1	0	/	/	6
